# Screening results as filed in PubChem.
# Shown is part of a subset that was picked to be rich in hits.
# bCat KO growth – beta-catenin-lacking colon tumor cell growth suppression; 140,000 tested, 1.5% active; HCT116 beta-catenin knockout viability, CellTiter-Glo, 60 h; hits give low values; viability, % at 10 µM; AID 818;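 active = viability at or under a set limit, the compound median less 4 SD, cut at about 6% in these data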;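 also: 0% = Hyamine 1622 control at 20 µM and 100% = untreated cell control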
# H69AR inhibit – blocks growth of human H69AR lung tumor cells | H69AR lung tumor viability, ATP luminescence, 72 h; hits give low values | viability, % at 10 µM | 85,000 tested, 6% active;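 active = viability at or below 40%; inactive = viability above 40%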;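 also: multidrug resistant small cell line overexpressing MRP-1 efflux transporter; 100% = mean luminescence of untreated control wells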
# Fibroblast inh – blocks proliferation of human lung fibroblasts; LL 47 human lung fibroblast viability, ATP luminescence; hits give low values; viability, % at 10 µM; 85,000 tested, 1.1% active;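 active = viability at or below 50% in the single dose screen; inactive = viability above 50%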;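 also: compound exposure lasted 72 h before the ATP readout; 100% = median luminescence of untreated cell-only wells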
#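 Times – overnight cell rest, 72 h compound treatment at 37 °C · Test system – human lung fibroblast line LL 47, low passage · Amount – 1,150 cells in each well · Controls – cell-only wells, no compound · Doses – 0.1% DMSO in all compound wells · Measured by – CellTiter-Glo luminescence · Buffer or medium – IMEM plus 15% FBS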
# HUVEC prolif 384 – inhibitors of human endothelial cell proliferation; HUVEC proliferation, CellTiter-Glo luminescence, 72 h; hits give low values; viability, % at 10 µM (by protocol); 86,000 tested, 1.1% active; AID 648;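 active = viability at or below 30%; inactive = viability above 30%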;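 also: 100% = median luminescence of DMSO-only cell control wells on each plate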
# HCT116 PTEN-null – PTEN-deleted cell growth suppression; 140,000 tested, 1.2% active; viability, % at 10 µM; HCT116 PTEN-null viability, CellTiter-Glo, 60 h; hits give low values;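 active = viability at or below a set limit, 4 SD under the median of all tested compounds, cut at about 3.7% in these data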;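 also: PTEN knockout HCT116 line with beta catenin targeted HCT116 as companion control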
# Numbers without * were called inactive; . = no result shown.
SMILES,bCat KO growth,H69AR inhibit,Fibroblast inh,HUVEC prolif 384,HCT116 PTEN-null
Cc1cc(C)c2nc(-c3ccccn3)cc(C(=O)Nc3cc(C)on3)c2c1,53.5,34.1*,80.9,50.4,47.9
Cc1ccc(-n2ncc3c(=O)[nH]c(SCC(=O)N4CCCc5ccccc54)nc32)cc1,87.2,32.2*,94.7,80.3,92.0
CCc1nnc(NC(=O)CSc2nnc(-c3ccccc3NC(=O)c3ccccc3)o2)s1,30.1,30.1*,58.6,86.6,23.1
O=C(O)c1ccccc1SC1CC(=O)N(C2CCCCC2)C1=O (stereo unspecified),82.1,36.4*,97.7,95.4,82.4
Cn1c(N2CCCCC2)nc2c1c(=O)n(Cc1cccc(Br)c1)c(=O)n2C,89.6,34.5*,98.2,99.5,67.0
COc1ccc(OC)c(S(=O)(=O)Nc2ccccc2C(F)(F)F)c1,101.3,104.5,95.8,81.6,100.8
C=CCN1C(=O)/C(=C/c2ccc(N(C)C)cc2)S/C1=N\c1nnc(CC)s1,76.1,26.4*,86.5,63.3,73.4
CCC(=O)N1N=C(c2c(-c3ccccc3)c3cc(Cl)ccc3[nH]c2=O)CC1c1ccco1 (stereo unspecified),58.1,.,.,.,45.5
COc1ccc(C2C(C#N)=C(N)Oc3c2sc2nc(C)cc(C)c32)cc1 (stereo unspecified),0.9*,.,.,.,0.6*
Nc1c(-c2cccc([N+](=O)[O-])c2)nc2ccccn12,78.5,.,.,.,85.0
c1ccc(-c2cc(-c3nc(-c4cccnc4)no3)c3ccccc3n2)cc1,.,12.0*,106.7,82.8,.
CN(C)CCNC(=O)/C=N/O,95.1,.,.,.,103.4
O=C(c1ccccc1)N1CN2CN(C(=O)c3ccccc3)CC([N+](=O)[O-])(C2)C1,89.0,.,.,.,100.6
COc1ccc(C(=O)n2nc(C)cc2Nc2ccccc2)cc1,83.3,95.7,97.7,82.0,85.4
CCOC(=O)c1c(CSC(=N)N)n(-c2ccc(Br)cc2)c2cc(Br)c(OC(C)=O)cc12,1.3*,.,.,.,1.6*
O=C(O)CC(=O)Nc1cc(Cl)ccc1O,88.6,100.3,106.3,106.5,104.8
CCOC(=O)C1=C(C)NC(=S)NC1/C=C/c1ccccc1 (stereo unspecified),45.7,.,.,.,56.9
Cc1n[nH]c(C)c1N1C(=O)c2cccc3c(Br)ccc(c23)C1=O,4.8*,95.3,93.4,71.1,56.9
COc1ccc(/C=N\NC(=O)COc2ccccc2)c(C(=O)O)c1OC,97.2,.,.,.,96.9
CCCCCn1c(=NC(C)=O)c(C#N)cc2c(=O)n3cccc(C)c3nc21,.,49.6,88.8,89.8,.
CCOc1cccc(CNc2ccc(O)cc2)c1OCc1ccc(Cl)cc1,0.8*,.,.,.,1.9*
Cc1ccccc1/C=c1\s/c(=C\C(=O)C(C)(C)C)[nH]c1=O,23.9,18.7*,69.4,52.4,28.0
N#Cc1nc(-c2cccc3ccccc23)oc1NCCN1CCCCC1,56.7,12.6*,52.9,5.1*,47.4
Cn1c(=O)c2cc(S(=O)(=O)N3CCN(c4cccc(C(F)(F)F)c4)CC3)ccc2n(C)c1=O,68.0,25.4*,58.0,68.0,57.6
CC1(C)CC(=O)c2cc(C(=O)O)c(=O)n(-c3ccccc3)c2C1,105.8,101.9,101.6,100.7,110.0
SMILES,bCat KO growth,H69AR inhibit,Fibroblast inh,HUVEC prolif 384,HCT116 PTEN-null
C=CCn1c(SCc2csc(C)n2)nc2sc3c(c2c1=O)CCC(C)C3 (stereo unspecified),57.6,30.7*,88.3,86.7,54.9
Cc1cc(C(=O)CSc2nc3ccccc3n2CCC#N)c(C)n1Cc1cccs1,80.6,16.5*,79.7,71.0,82.8
COc1cc(C)nc(N2CCCC(C(=O)Nc3cccc(Cl)c3Cl)C2)n1 (stereo unspecified),99.4,11.0*,70.4,59.8,82.1
O=C(Oc1ccnc2cc(Cl)ccc12)N1CCCCCC1,59.7,25.9*,87.6,113.8,59.9
COc1ccc(-c2nc(Cn3c(SCc4ccc(C)cc4)nc4ccncc43)c(C)o2)cc1OC,70.9,18.7*,92.6,73.2,74.9
c1ccc(-c2ccccc2-c2nc(-c3cccnc3)no2)cc1,96.7,76.3,95.0,75.9,84.7
Nc1nnnn1/N=C/c1cc(Cl)cc(Cl)c1OCc1ccc(Cl)cc1Cl,3.2*,21.5*,91.1,89.5,4.2
CNc1sc(C(=O)c2ccc(F)cc2)c(N)c1-c1nc2ccccc2s1,75.5,5.7*,57.2,25.3*,76.9
O=c1c2cn[nH]c2[nH]c(=S)n1-c1cccc(Cl)c1,92.5,.,.,.,86.6
Cc1ccc2c(c1)c1ncnc(N3CCC4(CC3)OCCO4)c1n2C,79.6,29.3*,89.6,74.5,72.0
